Test results as given in ChEMBL document CHEMBL3352531, “Syntheses, neural protective activities, and inhibition of glycogen synthase kinase-3β of substituted quinolines” (Bioorg Med Chem Lett, 2014).

How the values were obtained:
[1] = Cytotoxicity against human MC65 cells by MTT assay; assay type: cell-based; conditions: read-out: TC50 (the source's name)
Outline: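 MC65 cells kept with tetracycline in the medium to suppress C99 production, so the cells survive and compound toxicity alone is measured. Reported as TC50 (median toxic concentration).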

[2] = Neuroprotective activity in oligomeric amyloid beta peptide-induced human MC65 cells assessed as cell viability by MTT assay; assay type: functional, cell-based
Outline: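 Protection against Aβ oligomer-induced toxicity in MC65 cells, reported as EC50 (median effective concentration).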

[3] = Drug uptake in CD1 mouse brain at 5 mg/kg, po daily for 75 days; assay type: ADME, organism-based; parameters: dose 5 mg/kg, route oral; conditions: read-out: Drug uptake
Outline: (§1)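 CD1 mice received 5 mg/Kg by oral gavage once daily for 75 days (four treated, two untreated). Compound in tissues and plasma was quantified by a previously reported procedure and expressed in µM as mean ± standard deviation (n = 4).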

Lung = experiment: Drug uptake in CD1 mouse lung at 5 mg/kg, po daily for 75 days; assay type: ADME, organism-based; parameters: dose 5 mg/kg, route oral; conditions: in vivo, 1800 h; outline: as §1
[4] = Drug uptake in CD1 mouse kidney at 5 mg/kg, po daily for 75 days; assay type: ADME, organism-based; parameters: dose 5 mg/kg, route oral; conditions: read-out: Drug uptake; outline: as §1
[5] = Drug uptake in CD1 mouse liver at 5 mg/kg, po daily for 75 days; assay type: ADME, organism-based; parameters: dose 5 mg/kg, route oral; conditions: read-out: Drug uptake; outline: as §1
Mus musculus [6] = experiment: Toxicity in CD1 mouse assessed as effect on locomotion at 5 mg/kg, po daily for 75 days by Versamax chamber test; assay type: organism-based; parameters: dose 5 mg/kg, route oral; conditions: in vivo, 1800 h
Outline: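 After 75 days of daily 5 mg/Kg oral gavage, control and treated mice were acclimatized for 15 min in a Versamax chamber, then their movements were monitored. Measures were clockwise and counter-clockwise activity, total distance, rest time, and vertical and horizontal activity, compared against control.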

Mus musculus [7] = experiment: Toxicity in CD1 mouse assessed as effect on aspartate aminotransferase activity at 5 mg/kg, po daily for 75 days; assay type: organism-based; parameters: dose 5 mg/kg, route oral; conditions: in vivo, 1800 h
Outline: (§2)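 After 75 days of daily oral gavage at 5 mg/kg, mice were sacrificed and blood was drawn from the heart into a heparinized syringe. Plasma was separated at once by centrifugation at 10,000 x g for 5 min. ALT and AST activities were measured with a commercial kit and compared between control and treated mice.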

[8] = Drug uptake in CD1 mouse plasma at 5 mg/kg, po daily for 75 days; assay type: ADME, organism-based; parameters: dose 5 mg/kg, route oral; outline: as §1
Mus musculus [9] = experiment: Toxicity in CD1 mouse assessed as effect on alanine transaminase activity at 5 mg/kg, po daily for 75 days; assay type: organism-based; parameters: dose 5 mg/kg, route oral; conditions: in vivo, 1800 h; outline: as §2
[10] = Drug uptake in CD1 mouse pancreas at 5 mg/kg, po daily for 75 days; assay type: ADME, organism-based; parameters: dose 5 mg/kg, route oral; conditions: read-out: Drug uptake; outline: as §1

Row | Compound | CC50 [1] [µM] | EC50 [2] [µM] | also measured
1 | Cc1ccnc2c(NCc3ccc(O)cc3)cc(O)c(Oc3cccc(C(F)(F)F)c3)c12 | 3.31 |  | 
2 | COc1cc(NCCCN)c2nccc(C)c2c1Oc1cccc(F)c1 | 7.28 | 0.6 | 
3 | COc1cc(NCc2nccs2)c2nccc(C)c2c1Oc1cccc(C(F)(F)F)c1 | 20.3 | 2.39 | 
4 | COc1cc(CNc2cc(OC)c(Oc3cccc(C(F)(F)F)c3)c3c(C)ccnc23)cc(OC)c1O | 2.91 | 0.48 | 
5 | COc1cc(NCc2ccc(-c3ccccc3)s2)c2nccc(C)c2c1Oc1cccc(C(F)(F)F)c1 | 14.5 | 0.39 | 
6 | COc1cc(NCCC(N)=O)c2nccc(C)c2c1Oc1cccc(C(F)(F)F)c1 | > 50 | 0.5 | 
7 | COc1cc(NCCCN)c2nccc(C)c2c1 | > 50 | 17.6 | 
8 | COc1cc(NC(=O)c2ccco2)c2nccc(C)c2c1Oc1cccc(C(F)(F)F)c1 | > 50 | 3.47 | 
9 | COc1cc(NCCCN)c2nccc(C)c2c1Oc1ccccc1 | 8.16 | 0.42 | 
10 | COc1cc(NCc2cccc3cccnc23)c2nccc(C)c2c1Oc1cccc(C(F)(F)F)c1 | > 50 | 0.19 | 
11 | COc1cc(NCc2cc3ccccc3o2)c2nccc(C)c2c1Oc1cccc(C(F)(F)F)c1 | > 50 | 0.46 | 
12 | COc1cc(NCc2ccc(O)cc2)c2nccc(C)c2c1Oc1ccccc1 | 4.01 | 0.53 | 
13 | COc1cc(NCc2ccc(O)cc2)c2nccc(C)c2c1Oc1cccc(F)c1 | 2.6 | 0.7 | 
14 | COc1cc(NCc2ccc(O)cc2)c2nccc(C)c2c1Oc1cccc(C(F)(F)F)c1 | 1.38 | 0.12 | concentration at 1800 h [3]: 24.4 µM; Drug uptake (Lung): NotTraceable; concentration at 1800 h [4]: 16.1 µM; concentration at 1800 h [5]: 7.1 µM; Activity (Mus musculus [6]): Non-toxic; Activity (Mus musculus [7]): Non-toxic; concentration at 1800 h [8]: 4.5 µM; Activity (Mus musculus [9]): Non-toxic; concentration at 1800 h [10]: 26.5 µM
15 | COc1cc(NCCCN)c2nccc(C)c2c1Oc1cccc(C(F)(F)F)c1 | 2.1 | 0.15 | 
16 | COc1cc(NCc2ccc(O)cc2)c2nccc(C)c2c1 | 20.5 | 2.62 | 
